Reference: ChEMBL document CHEMBL1153575, “Synthesis and in vitro anticancer activity of 2,4-azolidinedione-acetic acids derivatives” (2009)

Tests used:
Type in all cases: functional
NCI-H460 = assay: Cytotoxicity against human NCI-H460 cells assessed as cell growth at 100 uM after 48 hrs by sulforhodamine B assay; settings: NCI-H460, 48 h, read-out: Activity
How it was run: (§1)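 Primary one-dose screen on a three-line panel (MCF7 breast, NCI-H460 lung, SF-268 CNS) at 10^-4 M. Cells were preincubated 24–48 h before a single addition of the agent, followed by 48 h incubation. Endpoint was SRB protein staining, reported as percent growth versus untreated controls.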

MCF7 = assay: Cytotoxicity against human MCF7 cells assessed as cell growth at 100 uM after 48 hrs by sulforhodamine B assay; settings: MCF7, 48 h, read-out: Activity; how it was run: as §1
SF-268 [1] = assay: Cytotoxicity against human SF268 cells assessed as cell growth at 100 uM after 48 hrs by sulforhodamine B assay; settings: SF-268, 48 h, read-out: Activity; how it was run: as §1
MDA-MB-231 = assay: Growth inhibition of human MDA-MB-231 cells after 48 hrs by sulforhodamine B assay; settings: MDA-MB-231, 48 h; for TGI: read-out: pTGI (converted)
How it was run: (§2)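 Five-concentration assay in about 60 human tumour lines, using 10-fold dilutions from 10^-4 to 10^-8 M with 48 h continuous exposure and an SRB protein endpoint. Percent growth at each level comes from time-zero, untreated-control and treated absorbances. GI50 is 50% lower net protein increase than control. Values beyond the tested range are given as greater or less than the extreme concentration.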

[2] = Growth inhibition of human Hs 578T cells after 48 hrs by sulforhodamine B assay; settings: for CC50: read-out: pLC50 (the source's name) (converted); for TGI: read-out: pTGI (converted); how it was run: as §2
SR [3] = assay: Growth inhibition of human SR cells after 48 hrs by sulforhodamine B assay; settings: for TGI: read-out: pTGI (converted); how it was run: as §2
NCI-H23 = assay: Growth inhibition of human NCI-H23 cells after 48 hrs by sulforhodamine B assay; settings: NCI-H23, 48 h; how it was run: as §2
A498 = assay: Growth inhibition of human A498 cells after 48 hrs by sulforhodamine B assay; settings: A498, 48 h; how it was run: as §2
RPMI-8226 [4] = assay: Cytotoxicity against human RPMI8226 cells assessed as cell growth at 10 uM after 48 hrs by sulforhodamine B assay; settings: RPMI-8226, 48 h, read-out: Activity
How it was run: (§3)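 Single-dose primary screen at 10^-5 M (final) across a panel of about 60 human tumour cell lines. Cells were inoculated and preincubated 24–48 h, then the compound was added once and incubated a further 48 h. Protein was stained with sulforhodamine B and read spectrophotometrically. Percent growth is given relative to untreated control cells.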

SR [5] = assay: Cytotoxicity against human SR cells assessed as cell growth at 10 uM after 48 hrs by sulforhodamine B assay; settings: read-out: Activity; how it was run: as §3
TK-10 [6] = assay: Cytotoxicity against human TK10 cells assessed as cell growth at 10 uM after 48 hrs by sulforhodamine B assay; settings: TK-10, 48 h, read-out: Activity; how it was run: as §3
UO-31 = assay: Cytotoxicity against human UO31 cells assessed as cell growth at 10 uM after 48 hrs by sulforhodamine B assay; settings: UO-31, 48 h, read-out: Activity; how it was run: as §3
ACHN = assay: Cytotoxicity against human ACHN cells assessed as cell growth at 10 uM after 48 hrs by sulforhodamine B assay; settings: read-out: Activity; how it was run: as §3
[7] = Cytotoxicity against human IGROV cells assessed as cell growth at 10 uM after 48 hrs by sulforhodamine B assay; settings: read-out: Activity; how it was run: as §3
CCRF-CEM = assay: Growth inhibition of human CCRF-CEM cells after 48 hrs by sulforhodamine B assay; how it was run: as §2
MOLT-4 = assay: Growth inhibition of human MOLT4 cells after 48 hrs by sulforhodamine B assay; settings: MOLT-4, 48 h; how it was run: as §2
RPMI-8226 [8] = assay: Growth inhibition of human RPMI8226 cells after 48 hrs by sulforhodamine B assay; settings: RPMI-8226, 48 h; how it was run: as §2
HOP-62 = assay: Growth inhibition of human HOP62 cells after 48 hrs by sulforhodamine B assay; settings: HOP-62, 48 h; how it was run: as §2
HOP-92 = assay: Growth inhibition of human HOP92 cells after 48 hrs by sulforhodamine B assay; settings: HOP-92, 48 h; how it was run: as §2
NCI-H226 = assay: Growth inhibition of human NCI-H226 cells after 48 hrs by sulforhodamine B assay; settings: NCI-H226, 48 h; how it was run: as §2
SN12C = assay: Growth inhibition of human SN12C cells after 48 hrs by sulforhodamine B assay; how it was run: as §2
HL-60(TB) = assay: Growth inhibition of human HL-60(TB) cells after 48 hrs by sulforhodamine B assay; settings: HL-60, 48 h
How it was run: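 Cells inoculated and preincubated 24–48 h in microtiter plates, then exposed continuously for 48 h to five 10-fold dilutions from 10^-4 to 10^-8 M. End point by sulforhodamine B protein staining, read spectrophotometrically against untreated controls and time-zero absorbance. Percent growth computed per concentration; GI50 taken where [(Ti−Tz)/(C−Tz)]×100 = 50, expressed as log molar value.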

SF-268 [9] = assay: Growth inhibition of human SF268 cells after 48 hrs by sulforhodamine B assay; settings: SF-268, 48 h; how it was run: as §2
SF-539 = assay: Growth inhibition of human SF539 cells after 48 hrs by sulforhodamine B assay; settings: SF-539, 48 h; how it was run: as §2
SNB- = assay: Growth inhibition of human SNB cells after 48 hrs by sulforhodamine B assay; how it was run: as §2
U-251 = assay: Growth inhibition of human U251 cells after 48 hrs by sulforhodamine B assay; settings: U-251, 48 h; how it was run: as §2
LOX IMVI = assay: Growth inhibition of human LOXIMVI cells after 48 hrs by sulforhodamine B assay; how it was run: as §2
OVCAR-4 = assay: Growth inhibition of human OVCAR4 cells after 48 hrs by sulforhodamine B assay; settings: OVCAR-4, 48 h; how it was run: as §2
SK-OV-3 = assay: Growth inhibition of human SKOV3 cells after 48 hrs by sulforhodamine B assay; settings: SK-OV-3, 48 h; how it was run: as §2
TK-10 [10] = assay: Growth inhibition of human TK10 cells after 48 hrs by sulforhodamine B assay; settings: TK-10, 48 h; how it was run: as §2
PC-3 = assay: Growth inhibition of human PC3 cells after 48 hrs by sulforhodamine B assay; settings: PC-3, 48 h; how it was run: as §2
OVCAR-5 = assay: Cytotoxicity against human OVCAR5 cells assessed as cell growth at 10 uM after 48 hrs by sulforhodamine B assay; settings: OVCAR-5, 48 h, read-out: Activity; how it was run: as §3
HCT-116 = assay: Cytotoxicity against human HCT116 cells assessed as cell growth at 10 uM after 48 hrs by sulforhodamine B assay; settings: HCT-116, 48 h, read-out: Activity; how it was run: as §3
CAKI-1 = assay: Cytotoxicity against human Caki1 cells assessed as cell growth at 10 uM after 48 hrs by sulforhodamine B assay; settings: CAKI-1, 48 h, read-out: Activity; how it was run: as §3
[11] = read-out: pLC50 (the source's name) (converted)

## O=C(CN1C(=O)N/C(=C\C=C\c2ccccc2)C1=O)Nc1ccc(Cl)cc1
NCI-H460
  growth at 100 µM: 17%
MCF7
  growth at 100 µM: 7%
SF-268 [1]
  growth at 100 µM: 39%
MDA-MB-231
  GI50: 26.3 µM
  LC50: > 100 µM
  TGI: > 100 µM
[2]
  GI50: 21.9 µM
  CC50: > 100 µM
  TGI: 52.5 µM
SR [3]
  GI50: 33.9 µM
  LC50: > 100 µM
  TGI: > 100 µM
NCI-H23
  GI50: 31.6 µM
  LC50: > 100 µM
NCI-H23; read-out: pTGI (converted)
  TGI: > 100 µM
A498
  GI50: 17.8 µM
A498; [11]
  CC50: 77.6 µM
A498; read-out: pTGI (converted)
  TGI: 37.2 µM

## O=C(CN1C(=O)N/C(=C\C=C\c2ccccc2)C1=O)Nc1ccccc1C(F)(F)F
RPMI-8226 [4]
  growth at 10 µM: 26.6%

## NS(=O)(=O)c1ccc(NC(=O)CC2NC(=O)NC2=O)cc1 (stereo not given)
SR [5]
  growth at 10 µM: 68.3%

## O=C(CN1C(=O)S/C(=C\C=C\c2ccccc2)C1=O)Nc1ccccc1C(F)(F)F
TK-10 [6]
  growth at 10 µM: 62.5%

## O=C(CN1C(=O)N/C(=C\c2ccccc2)C1=O)Nc1ccc(Cl)cc1
UO-31
  growth at 10 µM: -83.1%
ACHN
  growth at 10 µM: 1.51%
[7]
  growth at 10 µM: -3.51%

## O=C(CN1C(=O)N/C(=C\c2ccc(Cl)cc2)C1=O)Nc1ccc(Cl)cc1
CCRF-CEM
  GI50: 14.8 µM
  LC50: 67.6 µM
CCRF-CEM; read-out: pTGI (converted)
  TGI: 31.6 µM
MOLT-4
  GI50: 11 µM
MOLT-4; [11]
  CC50: 72.4 µM
MOLT-4; read-out: pTGI (converted)
  TGI: 28.2 µM
RPMI-8226 [8]
  GI50: 20.9 µM
  LC50: > 100 µM
RPMI-8226 [8]; read-out: pTGI (converted)
  TGI: 67.6 µM
HOP-62
  GI50: 15.1 µM
  LC50: > 100 µM
HOP-62; read-out: pTGI (converted)
  TGI: 43.7 µM
HOP-92
  GI50: 17.4 µM
  LC50: > 100 µM
HOP-92; read-out: pTGI (converted)
  TGI: 50.1 µM
NCI-H226
  GI50: 15.8 µM
NCI-H226; [11]
  CC50: > 100 µM
NCI-H226; read-out: pTGI (converted)
  TGI: 44.7 µM
SN12C
  GI50: 17 µM
  LC50: > 100 µM
SN12C; read-out: pTGI (converted)
  TGI: 47.9 µM
MDA-MB-231
  GI50: 16.2 µM
  LC50: > 100 µM
  TGI: 42.7 µM
[2]
  GI50: 10.7 µM
  CC50: > 100 µM
  TGI: 38 µM
HL-60(TB)
  GI50: 19.5 µM
HL-60(TB); [11]
  CC50: > 100 µM
HL-60(TB); read-out: pTGI (converted)
  TGI: 46.8 µM
SR [3]
  GI50: 7.08 µM
  LC50: > 100 µM
  TGI: 67.6 µM
SF-268 [9]
  GI50: 10.5 µM
SF-268 [9]; [11]
  CC50: 85.1 µM
SF-268 [9]; read-out: pTGI (converted)
  TGI: 29.5 µM
SF-539
  GI50: 16.6 µM
SF-539; [11]
  CC50: 89.1 µM
SF-539; read-out: pTGI (converted)
  TGI: 38.9 µM
SNB-
  GI50: 13.2 µM
SNB-; [11]
  CC50: > 100 µM
SNB-; read-out: pTGI (converted)
  TGI: 36.3 µM
U-251
  GI50: 14.8 µM
  LC50: 60.3 µM
U-251; read-out: pTGI (converted)
  TGI: 29.5 µM
LOX IMVI
  GI50: 15.5 µM
LOX IMVI; [11]
  CC50: 66.1 µM
LOX IMVI; read-out: pTGI (converted)
  TGI: 32.4 µM
OVCAR-4
  GI50: 13.2 µM
OVCAR-4; [11]
  CC50: > 100 µM
OVCAR-4; read-out: pTGI (converted)
  TGI: 64.6 µM
SK-OV-3
  GI50: 19.5 µM
  LC50: > 100 µM
SK-OV-3; read-out: pTGI (converted)
  TGI: 51.3 µM
TK-10 [10]
  GI50: 17 µM
TK-10 [10]; [11]
  CC50: > 100 µM
TK-10 [10]; read-out: pTGI (converted)
  TGI: 42.7 µM
PC-3
  GI50: 18.6 µM
PC-3; [11]
  CC50: > 100 µM
PC-3; read-out: pTGI (converted)
  TGI: 46.8 µM

## NS(=O)(=O)c1ccc(NC(=O)CN2C(=O)CNC2=O)cc1
UO-31
  growth at 10 µM: 26%

## O=C(CN1C(=O)S/C(=C\c2ccc(Cl)cc2)C1=O)Nc1ccccc1C(F)(F)F
UO-31
  growth at 10 µM: 75.8%

## CN(C)c1ccc(/C=C2\SC(=O)N(CC(=O)Nc3ccccc3C(F)(F)F)C2=O)cc1
SR [5]
  growth at 10 µM: 45.8%

## COc1ccc(/C=C2\NC(=O)N(CC(=O)Nc3nccs3)C2=O)cc1
OVCAR-5
  growth at 10 µM: 76.5%

## CN(C)c1ccc(/C=C2\NC(=O)N(CC(=O)Nc3ccccc3C(F)(F)F)C2=O)cc1
HCT-116
  growth at 10 µM: 31%

## NS(=O)(=O)c1ccc(NC(=O)CC2SC(=O)NC2=O)cc1 (stereo not given)
CAKI-1
  growth at 10 µM: 54.2%
